Results from ChEMBL document CHEMBL1152368, “Synthesis, structure-activity relationships, and biological profiles of a dihydrobenzoxathiin class of histamine H(3) receptor inverse agonists” (Bioorg Med Chem Lett, 2009).

What was measured:
Histamine H3 receptor [1] = target: Histamine H3 receptor (Rattus norvegicus, UniProt Q9QYN8); assay: Displacement of [3H]R-alpha-methylhistamine from rat histamine H3 receptor by cell-based assay
Outline: (§1)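 Radioligand binding with [³H]R-α-methylhistamine on membranes of CHO or HEK293 cells expressing human, rat or mouse H₃ receptor.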

Histamine H3 receptor [2] = target: Histamine H3 receptor (Mus musculus, UniProt P58406); assay: Displacement of [3H]R-alpha-methylhistamine from mouse histamine H3 receptor by cell-based assay; outline: as §1
Histamine H1 receptor = Histamine H1 receptor (Homo sapiens, UniProt P35367); assay: Inhibition of human histamine H1 receptor
Histamine H2 receptor = Histamine H2 receptor (Homo sapiens, UniProt P25021); assay: Inhibition of human histamine H2 receptor
Histamine H4 receptor = Histamine H4 receptor (Homo sapiens, UniProt Q9H3N8); assay: Inhibition of human histamine H4 receptor

Histamine H2 receptor, sequence (P25021 whole entry): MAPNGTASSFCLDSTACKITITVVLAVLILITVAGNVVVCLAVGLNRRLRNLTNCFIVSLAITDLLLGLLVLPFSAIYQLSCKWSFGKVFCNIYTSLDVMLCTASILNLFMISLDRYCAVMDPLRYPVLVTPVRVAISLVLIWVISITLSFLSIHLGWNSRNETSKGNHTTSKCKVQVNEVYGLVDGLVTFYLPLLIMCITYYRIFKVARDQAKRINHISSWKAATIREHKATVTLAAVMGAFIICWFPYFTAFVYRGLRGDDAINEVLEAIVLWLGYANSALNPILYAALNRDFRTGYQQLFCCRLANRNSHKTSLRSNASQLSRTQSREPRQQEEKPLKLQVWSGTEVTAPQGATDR
Histamine H1 receptor, sequence (P35367 whole entry): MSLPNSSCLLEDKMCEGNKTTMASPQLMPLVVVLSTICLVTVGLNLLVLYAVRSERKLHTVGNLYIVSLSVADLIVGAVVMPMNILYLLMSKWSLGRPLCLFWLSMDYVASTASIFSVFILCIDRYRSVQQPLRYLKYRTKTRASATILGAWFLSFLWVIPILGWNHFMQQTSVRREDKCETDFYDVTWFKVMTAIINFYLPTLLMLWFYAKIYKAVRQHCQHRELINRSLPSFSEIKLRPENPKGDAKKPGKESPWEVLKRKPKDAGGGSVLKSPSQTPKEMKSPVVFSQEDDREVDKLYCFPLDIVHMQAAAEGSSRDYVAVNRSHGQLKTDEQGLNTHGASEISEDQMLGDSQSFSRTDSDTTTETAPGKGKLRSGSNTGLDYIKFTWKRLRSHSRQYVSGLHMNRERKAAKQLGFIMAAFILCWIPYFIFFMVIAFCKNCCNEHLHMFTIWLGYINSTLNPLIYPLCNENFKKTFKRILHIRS
Histamine H3 receptor (Rattus norvegicus, UniProt Q9QYN8), sequence (Q9QYN8 whole entry): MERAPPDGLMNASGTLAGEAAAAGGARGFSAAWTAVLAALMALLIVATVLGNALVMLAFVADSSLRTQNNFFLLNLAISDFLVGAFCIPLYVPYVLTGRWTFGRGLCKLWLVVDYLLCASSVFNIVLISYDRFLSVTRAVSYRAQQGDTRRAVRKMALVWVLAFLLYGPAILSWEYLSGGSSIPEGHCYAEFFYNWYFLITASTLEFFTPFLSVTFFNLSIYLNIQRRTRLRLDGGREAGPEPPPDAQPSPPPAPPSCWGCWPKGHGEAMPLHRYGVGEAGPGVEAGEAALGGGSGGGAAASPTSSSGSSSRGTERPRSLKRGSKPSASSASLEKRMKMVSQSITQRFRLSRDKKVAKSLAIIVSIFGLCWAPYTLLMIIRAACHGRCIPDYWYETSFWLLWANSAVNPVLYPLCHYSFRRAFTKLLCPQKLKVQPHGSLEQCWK
Histamine H3 receptor (Mus musculus, UniProt P58406), sequence (P58406 whole entry): as the sequence (Q9QYN8 whole entry) above, with T15A, A286T, A290G, R387H, I389V counted along it

A Ki (Histamine H3 receptor [1]) of 2.8 nM, a Ki (Histamine H3 receptor [2]) of 5.9 nM and an IC50 (Histamine H1 receptor) greater than 10000 nM were found for `COc1cccc2c1O[C@@H](c1ccc(OCCCN3CCCC3)cc1)[C@H](C)S2(=O)=O` in this work. The IC50 (Histamine H2 receptor) was greater than 10000 nM and the IC50 (Histamine H4 receptor) was greater than 10000 nM.
